# C2C12 statin = suppressors of simvastatin-induced myotoxicity in C2C12 myotubes | 330,000 compounds, 0.78% hits | ATP luminescence, 48 h; scaled: DMSO 0, geranylgeraniol control 100 | rescue of ATP level, % at 7.49 µM;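 active means mean ATP rescue above about 67%, or every replicate alone reaching that limit, limit read from the data, passing the limit was not always enough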;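 further: myotubes were challenged with 10 µM simvastatin during compound exposure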
# SIRT5 inh = inhibitors of human sirtuin-5 desuccinylase. Q9NXA8. Purified SirT5, succinyl-peptide AMC, trypsin-coupled fluorescence. inhibition, % at 15 µM. 330,000 compounds, 1.1% hits. AID 652115; in the data active means inhibition above about 15%
# Target sequence (Q9NXA8 whole entry, looked up): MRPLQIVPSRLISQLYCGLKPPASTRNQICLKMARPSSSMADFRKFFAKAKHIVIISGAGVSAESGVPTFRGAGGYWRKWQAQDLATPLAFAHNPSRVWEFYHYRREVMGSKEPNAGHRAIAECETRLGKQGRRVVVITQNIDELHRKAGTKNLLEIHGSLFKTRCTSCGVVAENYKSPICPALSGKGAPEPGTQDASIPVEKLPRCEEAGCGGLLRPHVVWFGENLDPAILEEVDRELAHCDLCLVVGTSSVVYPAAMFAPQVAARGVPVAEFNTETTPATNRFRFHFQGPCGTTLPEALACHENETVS
# FN deposit inh = fibronectin deposition inhibition; AH1F fibroblasts, Alexa488-fibronectin deposition fluorescence, overnight; inhibition, % at 12.6 µM; 350,000 compounds, 0.086% hits;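 active means mean inhibition across replicates of 30% or more, regardless of how many single replicates reach that level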
#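 Schedule: 1 h cell adhesion before compound, then overnight fibronectin incubation; test system: AH1F fibroblast monolayer depositing Alexa488-labelled fibronectin into matrix; quantity: 10000 AH1F cells per well; probe or stimulus: fluorescent fibronectin at 24 nM final; signal: fluorescence, ex 485 nm, em 525 nm; evaluation: percent inhibition as loss of matrix-bound fibronectin fluorescence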
# rRNA inh HTS = inhibitors of bacterial rRNA selective over humanized ribosomes; GFP signal change (wild-type ribosome), % (no concentration beside the values); E. coli WT GFP vs humanized-ribosome RFP mutants, fluorescence, 24 h; hits give low values; DMSO median 0, no signal -100; AID 720706; 350,000 compounds, 1.6% hits;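 active means significant combined selectivity score with lowered wild-type GFP, culture density cut under 30%, mutant RFP and density less affected; inactive means any of these conditions unmet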
# E-sel inducer = E-selectin induction on HUVECs. HUVEC E-selectin immunofluorescence imaging; normalized: neutral wells 0, TNF-alpha wells 100. activation, % at 7.58 µM. AID 686992. 260,000 compounds, 0.37% hits. P16581;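 active means mean E-selectin-positive cell signal at least 10% of the positive control, reached in at least 60% of replicates, without over 20% cell loss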
#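 Test system: HUVEC | Signal: Immunofluorescence imaging | Read-out: Percent E-selectin-positive cells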
# FGF22 binding = binders of recombinant human FGF22 by thermal shift; Q9HCT0; SYPRO orange fluorescence; percent of sucrose octasulfate shift, DMSO zero; activity (Tm shift, normalised), % at 9.99 µM; 340,000 compounds, 1.5% hits; AID 651658;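 active means mean Tm shift, scaled 0 neutral to 100 positive control, at about 1.3% or above, every replicate too, limit read from the data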
# Target sequence (Q9HCT0 whole entry, looked up): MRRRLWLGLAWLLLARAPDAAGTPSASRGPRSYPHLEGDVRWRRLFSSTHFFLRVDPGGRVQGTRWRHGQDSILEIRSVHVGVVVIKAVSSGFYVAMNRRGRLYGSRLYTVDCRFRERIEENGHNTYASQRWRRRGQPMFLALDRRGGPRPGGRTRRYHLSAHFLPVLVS
# Hits are given with their value; - = inactive; . = no result shown; ! = a repeat was not active. This is a sample that favours compounds with a hit; in the whole collection about 4% have one here.
SMILES,C2C12 statin,SIRT5 inh,FN deposit inh,rRNA inh HTS,E-sel inducer,FGF22 binding
Cc1c(C(=O)NCCCN2CCOCC2)oc2ccc(S(=O)(=O)N3CCOCC3)cc12,-,-,-,-,.,43
CO[C@H]1CN(C)C(=O)c2cc(NC(=O)c3ccccc3)ccc2OC[C@@H](C)N(C(=O)CN(C)C)C[C@@H]1C,-,-,-,-,-,-
Cc1cccc(N2CCN(C(=O)c3ccc4nccnc4c3)CC2C)c1 (centres undefined),-,.,-,-,-,43.0
C[C@H]1CN([C@@H](C)CO)S(=O)(=O)c2ccc(/C=C/c3ccccc3)cc2O[C@H]1CN(C)C(=O)c1ccncc1,-,-,.,-,-,-
COc1ccc2c(c1)CCc1c(C(=O)N(C)c3ccccc3)noc1-2,-,-,-,-42.9,-,-
COCC(C)n1c(SCc2cc(=O)n3cc(C)ccc3n2)nc2ccccc2c1=O (centres undefined),-,-,.,-27,.,-
Cn1ncc(Br)c1C(=O)N1CCCC1,-,-,.,-,-,-
Cc1noc(C)c1NC(=O)N(C)C[C@@H]1OCCCC[C@H](C)Oc2ccc(NC(=O)c3ccccc3)cc2C(=O)N([C@@H](C)CO)C[C@H]1C,.,-,-,-,-,.
COCCN(C(=O)c1csnn1)C(C(=O)NC1CCCCC1)c1ccccc1F (centres undefined),-,-,-,-,.,-
C/C=C/C(=O)OCC(=O)NC(=O)NC(C)C,101,.,-,.,.,.
Cn1ncc(Br)c1C(=O)NC12CC3CC(CC(C3)C1)C2,.,-,-,-29.9,-,-
CC(C)c1cccc(C(C)C)c1NC(=O)CCl,.,15.7,-,-,-,-
Cc1cccc(NC(=O)c2cc[n+]([O-])cc2)c1C,-,-,-,-,-,-
O=C(Cc1n[nH]c(=O)c2ccccc12)OCC(=O)N(Cc1ccccc1)Cc1ccccc1,-,-,-,-23.8,-,-
COc1cccc(CNC(=S)Nc2cccc(Cl)c2C)c1,-,-,-,-,.,-
CCS(=O)(=O)N1CC(=O)N2[C@H](C1)[C@H](c1ccc(C#Cc3cccc(F)c3)cc1)[C@@H]2CO,.,.,.,-,.,.
C[C@@H]1CN([C@@H](C)CO)C(=O)c2cc(NC(=O)Cc3ccccc3)ccc2O[C@H]1CN(C)C,-,-,.,-,.,-
COc1ccc(-c2csc(NC(=O)CN3C(=O)C4CC=CCC4C3=O)n2)cc1 (centres undefined),-,-,-,-,-,-
CC1(Cc2ccc(Cl)cc2)C(=O)Nc2ccc(-c3cccnc3)cc21 (centres undefined),116,-,-,-,-,-
COc1ccc(NC2CCCN(C(=O)c3csc(C(C)C)n3)C2)cc1 (centres undefined),-,-,-,-,-,-
C[C@@H]1CN([C@@H](C)CO)C(=O)c2cc(-c3ccc(F)cc3)cnc2O[C@H]1CN(C)C(=O)Nc1ccc(F)cc1,-,.,-,-,-,.
COc1ccc(NC2CCCN(C(=O)c3csc(C(C)C)n3)C2)cc1OC (centres undefined),-,-,-,-,79,-
Cc1ccc(-c2csc(N/N=C/c3ccco3)n2)cc1,-,.,-,.,.,.
O=C(COC(=O)Cc1ccc(Cl)cc1)Nc1c(F)cccc1F,-,-,-,-,.,44.2
O=C(C[C@@H]1C[C@H]2c3cc(NC(=O)NC4CCCCC4)ccc3O[C@H]2[C@@H](CO)O1)NCCc1ccccc1,.,-,.,-,-,-
SMILES,C2C12 statin,SIRT5 inh,FN deposit inh,rRNA inh HTS,E-sel inducer,FGF22 binding
CC(C)NC(=O)N(C)C[C@@H]1Oc2ncc(-c3cccc(C#N)c3)cc2C(=O)N([C@@H](C)CO)C[C@@H]1C,.,.,-,-,.,.
Cn1nnnc1Sc1ccc([N+](=O)[O-])cc1Cl,.,17,.,-,.,-
CCN1CCCCC(=N/O)/C(=N/O)CCCC1,-,18,-,-,.,-
C[C@@H]1CN([C@H](C)CO)C(=O)c2cccc(NS(=O)(=O)c3cccs3)c2O[C@H]1CN(C)Cc1ccccc1,-,26!,-,-,-,-
Cc1noc(C)c1NC(=O)N(C)C[C@H]1Oc2ccc(NC(=O)Nc3ccc(F)cc3)cc2CC(=O)N([C@H](C)CO)C[C@@H]1C,-,-,.,-,-,-
Cc1cccc(NC(=O)c2cc(-c3ccc(C)c(C)c3O)n[nH]2)c1,-,-,-,-17,-,-
C[C@@H]1CCCCO[C@@H](CN(C)S(=O)(=O)c2ccc(F)cc2)[C@@H](C)CN([C@@H](C)CO)C(=O)c2cc(NC(=O)c3ccncc3)ccc2O1,.,-,-,-,.,-
Cc1ccccc1-c1cnc2c(c1)C(=O)N([C@@H](C)CO)C[C@H](C)[C@@H](CN(C)C(=O)CN(C)C)O2,-,-,-,-,-,-
O=C1c2ccccc2S(=O)(=O)c2cc(N3CCC(C(=O)N4CCCCC4)CC3)ccc21,.,.,-,-20.9,.,-
O=C(CCC(=O)c1cccs1)OCC(=O)c1ccc(F)cc1,-,-,-,-,-,-
C[C@@H]1CN([C@@H](C)CO)S(=O)(=O)c2ccc(/C=C/c3ccccc3)cc2O[C@@H]1CN(C)C(=O)NC1CCCC1,93,20,-,-,-,-
O=C1CC(N2CCOCC2)C(=O)N1Cc1ccc(N2CCCC2=O)cc1 (centres undefined),-,.,.,.,.,.
CC(Sc1nc2ccccc2c(=O)n1CCCN1CCOCC1)C(=O)N1CCc2ccccc21 (centres undefined),.,-,-,-,-,43.6
C[C@H]1CN([C@@H](C)CO)C(=O)c2cccc(NC(=O)Nc3ccc(C(F)(F)F)cc3)c2O[C@@H]1CN(C)S(=O)(=O)c1ccc(Cl)cc1,112.6!,-,-,-,-,-
C[C@@H]1CN([C@@H](C)CO)C(=O)c2ccccc2-c2ccccc2CO[C@H]1CN(C)S(=O)(=O)c1ccc(Cl)cc1,.,15.5,-,-,-,-
COc1nccnc1NS(=O)(=O)c1ccc(NC(=O)c2cccc(C)c2)cc1,.,-,-,-,-,43.4
O=C(NCc1ccc(Cl)nc1)c1ccc2sc([C@@H]3O[C@H](CO)[C@H](O)[C@H](O)[C@H]3O)nc2c1,-,17,-,.,.,-
COc1ccc(C)cc1N(C)C(=O)Cc1c(C(=O)O)n(C)c2ccccc12,-,29,-,-,-,-
CNC[C@H]1OCCCC[C@@H](C)Oc2ccc(NS(=O)(=O)c3ccc(OC)cc3)cc2C(=O)N([C@H](C)CO)C[C@@H]1C,-,-,.,-,-,-
Cn1c(=O)c([N+](=O)[O-])c(NCc2ccccc2Cl)c2ccccc21,.,-,-,-29,-,-
CN(c1ccccc1)S(=O)(=O)c1cccc(NC(=O)c2cc(=O)c3ccccc3o2)c1,.,-,.,-,.,43.4
COc1ccc(C(=O)Cn2nnc(-c3ccccc3F)n2)cc1,-,-,.,-30.6,.,-
CC(=O)N(C)C[C@@H]1Oc2ncc(C#CC(C)(C)O)cc2C(=O)N([C@H](C)CO)C[C@H]1C,-,-,-,-,-,-
COCCNC(=O)C[C@H]1C[C@@H]2c3cc(NC(=O)COC)ccc3O[C@@H]2[C@H](CO)O1,-,-,-,-,-,.
COc1cccc(S(=O)(=O)N[C@@H]2CC[C@@H](CC(=O)NC3CCC3)O[C@@H]2CO)c1,-,-,.,-,-,-
Cc1ccccc1-c1cnc2c(c1)C(=O)N([C@@H](C)CO)C[C@@H](C)[C@H](CN(C)Cc1cncnc1)O2,-,-,.,-,-,-
COc1ccccc1N1CCN(C(=O)C(=O)c2cccc([N+](=O)[O-])c2)CC1,.,.,-,-,-,-
CC(C)(C)NC(=O)/C=C/c1ccc(C(F)(F)F)cc1,.,-,-,.,.,43.2

# Source: PubChem
